Results pooled from the literature.
Each line is one published result; the experiments were not run side by side.
Target: Non-receptor tyrosine-protein kinase TNK1 (TNK1, Homo sapiens, UniProt Q13470)
Residues used in one study (Q13470 1-666): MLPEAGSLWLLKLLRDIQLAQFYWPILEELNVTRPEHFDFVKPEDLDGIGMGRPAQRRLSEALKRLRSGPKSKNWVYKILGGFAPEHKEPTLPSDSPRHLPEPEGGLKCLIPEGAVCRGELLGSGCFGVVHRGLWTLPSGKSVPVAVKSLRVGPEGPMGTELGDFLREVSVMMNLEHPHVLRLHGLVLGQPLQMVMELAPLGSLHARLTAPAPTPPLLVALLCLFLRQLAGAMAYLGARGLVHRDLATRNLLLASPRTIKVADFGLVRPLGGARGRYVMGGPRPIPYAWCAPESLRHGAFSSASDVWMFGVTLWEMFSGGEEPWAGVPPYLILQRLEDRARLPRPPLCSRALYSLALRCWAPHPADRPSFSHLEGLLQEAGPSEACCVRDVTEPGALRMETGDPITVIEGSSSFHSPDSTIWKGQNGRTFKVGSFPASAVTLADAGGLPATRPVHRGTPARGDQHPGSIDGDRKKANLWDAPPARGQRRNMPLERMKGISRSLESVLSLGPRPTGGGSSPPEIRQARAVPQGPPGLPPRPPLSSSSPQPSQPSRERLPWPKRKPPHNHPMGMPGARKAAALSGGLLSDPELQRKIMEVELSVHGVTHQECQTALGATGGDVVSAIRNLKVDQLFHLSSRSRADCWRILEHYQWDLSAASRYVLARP

`Cc1cnc(Nc2ccc(C(=O)N3CCC(N4CCCC4)CC3)cc2)nc1-c1cc2ccccc2s1` gave a remaining binding of 13% (binding, competition with immobilised ligand; 1 µM).
For `C[C@@H](c1cccc(C#N)c1)n1cc(Cl)cc(C(N)=O)c1=N`, the remaining binding was 94% (cell-free assay, competition with immobilised ligand; 1 µM).
`COc1ncc2cc3ccccc3nc2c1C#N` has a remaining binding of 100% (cell-free assay, competition with immobilised ligand; 5 µM).
With `CN(C)c1ncc(F)c(-c2cnn3ncccc23)n1` the remaining binding was 100% (binding; 1 µM).
`FC(F)(F)Oc1cccc(-c2cnc3ccc(-c4ccncc4)nn23)c1` has a remaining binding of 88% (binding, competition with immobilised ligand; 5 µM).
The remaining binding of `F[C@@H]1CCN(c2nccc(-c3cnn4ncccc34)n2)C1` is reported as 87% (binding; 1 µM).
The remaining binding of `O=C(c1ccc(Nc2ncc(Cl)c(-c3cc4ccccc4s3)n2)cc1)N1CCC(N2CCCC2)CC1` is reported as 15% (binding, competition with immobilised ligand; 1 µM).
With `Cn1cc(Cl)c2c(Oc3c(F)cc(Nc4cc(Cl)nc(N)n4)cc3F)ccnc21` the remaining binding was 100% (cell-free assay, competition with immobilised ligand; 0.1 µM).
The remaining binding of `C=CC(=O)N1CCC(C(=O)NCC(=O)N2CCN(c3nc(-c4cnc(N)nc4C(F)F)nc(N4CCOCC4)n3)CC2)CC1` is reported as 83% (binding, competition with immobilised ligand; 1 µM).
`COc1cnc(Nc2cccc(S(N)(=O)=O)c2)nc1N1CCN(c2ccccc2)CC1` has a remaining binding of 98% (binding, competition with immobilised ligand; 1 µM).
The remaining binding of `CN1CCN(c2cnc3c(C4CCN(C(=O)c5ccc(OC(F)(F)F)cc5N)CC4)ncnc3c2)CC1` is reported as 100% (cell-free assay, competition with immobilised ligand; 1 µM).
`CN(c1nccc(-c2cnn3ncccc23)n1)C1CC1` has a remaining binding of 84% (binding; 1 µM).
The remaining binding of `COc1cnc(Nc2cccc(S(N)(=O)=O)c2)nc1N1CCN(c2ccccc2)C(=O)C1` is reported as 100% (binding, competition with immobilised ligand; 1 µM).
The remaining binding of `N[C@H]1CCN(c2nccc(-c3cnn4ncccc34)n2)C1` is reported as 0% (binding; 1 µM).
`Cc1c[nH]c2nccc(Oc3c(F)cc(Nc4cc(Cl)nc(N)n4)cc3F)c12` gave a remaining binding of 100% (cell-free assay, competition with immobilised ligand; 0.1 µM).
`C[C@@H]1CCN(c2nccc(-c3cnn4ncccc34)n2)C1` gave a remaining binding of 100% (binding; 1 µM).
The remaining binding of `CNC(=O)Nc1ccc2c(c1)CC[C@@]21OC(=O)N(CC(=O)N(Cc2ccc(F)cc2)[C@@H](C)C(F)(F)F)C1=O` is reported as 86% (cell-free assay, competition with immobilised ligand; 1 µM).
`O=C(Nc1c[nH]nc1C(=O)NC1CCNCC1)c1cc(F)cc(F)c1` has a remaining binding of 38% (binding, competition with immobilised ligand; 1 µM).
With `COc1cc(-c2cn(C3CCc4c(F)cccc4N(CC(F)(F)F)C3=O)nn2)ccc1-n1cnc(C)c1` (stereo not shown) the remaining binding was 100% (cell-free assay, competition with immobilised ligand; 1 µM).
With `c1cnn2ncc(-c3ccnc(N4CCC45COC5)n3)c2c1` the remaining binding was 100% (binding; 1 µM).
With `O=C(NCCCN1CCOCC1)c1ccc(Nc2nccc(-c3cc4ccccc4s3)n2)cc1` the remaining binding was 41% (binding, competition with immobilised ligand; 1 µM).
With `Cc1c(C(=O)O)cc(-c2ccc(C3CCNCC3)cc2)c2ccc(-c3ccc(C(F)(F)F)cc3)cc12` the remaining binding was 100% (binding, competition with immobilised ligand; 1 µM).
